Results reported in ChEMBL document CHEMBL2157924, “Cyclobutane derivatives as novel nonpeptidic small molecule agonists of glucagon-like peptide-1 receptor” (J Med Chem, 2012).

Key:
[1] = target: T1, Glucagon-like peptide 1 receptor (Rattus norvegicus, UniProt P32301); test: Inhibition of [125I]GLP1 (7-36) amide binding to rat GLP1R expressed in HEK293 cells; assay type: cell-based
T1 sequence (P32301 whole entry): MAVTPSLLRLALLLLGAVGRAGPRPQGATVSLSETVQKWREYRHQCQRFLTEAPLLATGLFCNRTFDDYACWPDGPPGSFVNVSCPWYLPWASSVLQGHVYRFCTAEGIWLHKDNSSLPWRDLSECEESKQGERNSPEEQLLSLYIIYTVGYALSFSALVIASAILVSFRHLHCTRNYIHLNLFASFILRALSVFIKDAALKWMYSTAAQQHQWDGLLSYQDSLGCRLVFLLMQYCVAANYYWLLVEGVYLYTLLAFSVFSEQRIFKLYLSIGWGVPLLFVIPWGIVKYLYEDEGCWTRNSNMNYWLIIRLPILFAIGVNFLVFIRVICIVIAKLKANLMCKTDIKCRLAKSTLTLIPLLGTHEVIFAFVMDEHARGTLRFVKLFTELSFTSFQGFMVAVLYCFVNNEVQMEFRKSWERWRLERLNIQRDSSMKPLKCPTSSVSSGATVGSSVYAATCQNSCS
Method in brief: (§1)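 Membranes (17 μg protein) from HEK293 cells stably expressing rat GLP-1R were preincubated 5 h at 4 °C with FlashBlue beads (150 μg). Then 40 pM [125I]GLP-1(7−36) amide or [125I]Exendin(9−39) was added with aprotinin 2 μg/mL, leupeptin 100 μM and test compound at varied concentrations. Incubated overnight at 4 °C, then bound radioactivity counted. Mean ± SEM of two independent experiments.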

[2] = target: T1, Glucagon-like peptide 1 receptor; test: Agonist activity at rat GLP1R expressed in HEK293 cells assessed as stimulation of cAMP levels incubated for 6 hrs by multiple response element/cAMP response element (MRE/CRE)-driven reporter gene assay; assay type: functional, cell-based
Method in brief: (§2)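 Stable HEK293 line co-expressing rat GLP-1R (pCMV-Tag2B) and a luciferase reporter with 3× MRE plus 1× CRE, seeded at 40000 cells/well and cultured overnight. Compounds in DMSO or GLP-1(7−37) were added for 6 h, then cells were lysed and luciferase read (Steady-Glo). The 10 nM GLP-1 maximum was taken as 100%. Mean ± SEM of two independent experiments; some values come from a single run.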

[3] = target: T2, Glucagon-like peptide 1 receptor (Rattus norvegicus) (UniProt P32301); test: Inhibition of [125I]Exendin (9-39) binding to rat GLP1R expressed in HEK293 cells; assay type: cell-based; design: concentration or dose not given beside the values; conditions: concentration not given here; method in brief: as §1
T2 sequence (whole entry): T1 sequence (P32301 whole entry)

[4] = target: T2, Glucagon-like peptide 1 receptor (Rattus norvegicus); test: Inhibition of [125I]GLP1 (7-36) amide binding to rat GLP1R expressed in HEK293 cells relative to untreated control; assay type: cell-based; design: concentration or dose not given beside the values; conditions: concentration not given here; method in brief: as §1
[5] = target: T2, Glucagon-like peptide 1 receptor (Rattus norvegicus); test: Agonist activity at rat GLP1R expressed in HEK293 cells assessed as stimulation of cAMP levels incubated for 6 hrs by multiple response element/cAMP response element (MRE/CRE)-driven reporter gene assay relative to 10 nM GLP1; assay type: functional, cell-based; method in brief: as §2

SMILES | IC50 [1] [µM] | EC50 [2] [µM] | inhibition [3] [%] | inhibition [4] [%] | Efficacy [5] [%]
COc1cc([C@H]2[C@](NC(=O)c3ccc(NC(=O)OC(C)(C)C)cc3)(C(N)=O)[C@@H](c3ccc(OC(=O)c4cccs4)c(OC)c3)[C@]2(NC(=O)c2ccc(NC(=O)OC(C)(C)C)cc2)C(N)=O)ccc1OC(=O)c1cccs1 | > 20 | > 20 | < 15 | < 15 | < 15
COc1cc([C@H]2[C@](NC(=O)c3ccc(NC(=O)OC(C)(C)C)cc3)(C(=O)O)[C@@H](c3ccc(OC(=O)c4cccs4)c(OC)c3)[C@@]2(NC(=O)c2ccc(NC(=O)OC(C)(C)C)cc2)C(=O)O)ccc1OC(=O)c1cccs1 | 3.6 | > 20 | 55.9 | 64.7 | < 15
CCOc1cc([C@H]2[C@](NC(=O)c3ccc(NC(=O)OC(C)(C)C)cc3)(C(=O)O)[C@@H](c3ccc(OC(=O)c4cccs4)c(OCC)c3)[C@]2(NC(=O)c2ccc(NC(=O)OC(C)(C)C)cc2)C(=O)O)ccc1OC(=O)c1cccs1 | 3.1 | 0.326 | < 15 | 50.2 | 85.6
CCCC(=O)Oc1ccc([C@H]2[C@](NC(=O)c3ccc(NC(=O)OC(C)(C)C)cc3)(C(=O)O)[C@@H](c3ccc(OC(=O)CCC)c(OC)c3)[C@]2(NC(=O)c2ccc(NC(=O)OC(C)(C)C)cc2)C(=O)O)cc1OC | 7.5 | 3.33 | 53.8 | 65.1 | 86
CCC(=O)Oc1ccc([C@H]2[C@](NC(=O)c3ccc(NC(=O)OC(C)(C)C)cc3)(C(=O)O)[C@@H](c3ccc(OC(=O)CC)c(OC)c3)[C@]2(NC(=O)c2ccc(NC(=O)OC(C)(C)C)cc2)C(=O)O)cc1OC | 2.7 | 2.5 | 68.3 | 86 | 91
COc1cccc([C@H]2[C@](NC(=O)c3ccc(NC(=O)OC(C)(C)C)cc3)(C(=O)O)[C@@H](c3cccc(OC)c3)[C@]2(NC(=O)c2ccc(NC(=O)OC(C)(C)C)cc2)C(=O)O)c1 | > 20 | > 20 | < 15 | < 15 | < 15
COc1cc([C@H]2[C@](NC(=O)c3ccc(NC(=O)OC(C)(C)C)cc3)(C(=O)O)[C@@H](c3ccc(OC(=O)C(C)C)c(OC)c3)[C@]2(NC(=O)c2ccc(NC(=O)OC(C)(C)C)cc2)C(=O)O)ccc1OC(=O)C(C)C | 7.5 | 1.38 | 34.8 | 47.2 | 65
CC(C)(C)OC(=O)Nc1ccc(C(=O)N[C@]2(C(=O)O)[C@H](c3cccc(OCc4ccccc4)c3)[C@@](NC(=O)c3ccc(NC(=O)OC(C)(C)C)cc3)(C(=O)O)[C@@H]2c2cccc(OCc3ccccc3)c2)cc1 | > 20 | > 20 | < 15 | < 15 | < 15
COc1cc([C@H]2[C@](NC(=O)c3ccc(NC(=S)Nc4cccc5ccccc45)cc3)(C(=O)O)[C@@H](c3ccc(OC(=O)c4cccs4)c(OC)c3)[C@]2(NC(=O)c2ccc(NC(=S)Nc3cccc4ccccc34)cc2)C(=O)O)ccc1OC(=O)c1cccs1 | 3 | 2.12 | 52.3 | 57.4 | 29.8
COc1cc([C@H]2[C@](NC(=O)c3ccc(NC(=O)OC(C)(C)C)cc3)(C(=O)O)[C@@H](c3ccc(OC(=O)c4ccc(C)s4)c(OC)c3)[C@]2(NC(=O)c2ccc(NC(=O)OC(C)(C)C)cc2)C(=O)O)ccc1OC(=O)c1ccc(C)s1 | 17.5 | 19.1 | 29.4 | 40.1 | 67
CNC(=S)Nc1ccc(C(=O)N[C@]2(C(=O)O)[C@H](c3ccc(OC(=O)c4cccs4)c(OC)c3)[C@@](NC(=O)c3ccc(NC(=S)NC)cc3)(C(=O)O)[C@@H]2c2ccc(OC(=O)c3cccs3)c(OC)c2)cc1 | 1.4 | 9.12 | 70.1 | 72.7 | 68
CCC(=O)Nc1ccc(C(=O)N[C@]2(C(=O)O)[C@H](c3ccc(OC(=O)c4cccs4)c(OC)c3)[C@@](NC(=O)c3ccc(NC(=O)CC)cc3)(C(=O)O)[C@@H]2c2ccc(OC(=O)c3cccs3)c(OC)c2)cc1 | 4.9 | 0.696 | 36.1 | 75.2 | 48.4
COc1cc([C@H]2C[C@]2(NC(=O)c2ccc(NC(=O)OC(C)(C)C)cc2)C(=O)O)ccc1OC(=O)c1cccs1 | > 20 | > 20 | < 15 | < 15 | < 15
COc1cc([C@H]2[C@](NC(=O)c3ccc(NC(=O)C4CC4)cc3)(C(=O)O)[C@@H](c3ccc(OC(=O)c4cccs4)c(OC)c3)[C@]2(NC(=O)c2ccc(NC(=O)C3CC3)cc2)C(=O)O)ccc1OC(=O)c1cccs1 | 1.2 | 0.148 | 67.8 | 86.4 | 84.2
CCOC(=O)CNC(=O)Nc1ccc(C(=O)N[C@]2(C(=O)O)[C@H](c3ccc(OC(=O)c4cccs4)c(OC)c3)[C@@](NC(=O)c3ccc(NC(=O)NCC(=O)OCC)cc3)(C(=O)O)[C@@H]2c2ccc(OC(=O)c3cccs3)c(OC)c2)cc1 | 4.3 | 4.5 | 37.9 | 43.8 | 33.7
CC(C)(C)OC(=O)Nc1ccc(C(=O)N[C@]2(C(=O)O)[C@H](c3ccccc3)[C@@](NC(=O)c3ccc(NC(=O)OC(C)(C)C)cc3)(C(=O)O)[C@@H]2c2ccccc2)cc1 | > 20 | > 20 | < 15 | < 15 | < 15
COc1cc([C@H]2[C@](NC(=O)c3ccc(NC(=O)OC(C)(C)C)cc3)(C(=O)O)[C@@H](c3ccc(OC(=O)C4CCCCC4)c(OC)c3)[C@]2(NC(=O)c2ccc(NC(=O)OC(C)(C)C)cc2)C(=O)O)ccc1OC(=O)C1CCCCC1 | > 20 | > 20 | < 15 | < 15 | < 15
COc1cc([C@H]2[C@](NC(=O)c3ccc(NC(C)=O)cc3)(C(=O)O)[C@@H](c3ccc(OC(=O)c4cccs4)c(OC)c3)[C@]2(NC(=O)c2ccc(NC(C)=O)cc2)C(=O)O)ccc1OC(=O)c1cccs1 | 2.31 | 0.118 | 30.6 | 55.4 | 61.1
COc1cc([C@H]2[C@](NC(=O)c3ccc(NC(=O)OC(C)(C)C)cc3)(C(=O)OC)[C@@H](c3ccc(OC(=O)c4cccs4)c(OC)c3)[C@]2(NC(=O)c2ccc(NC(=O)OC(C)(C)C)cc2)C(=O)OC)ccc1OC(=O)c1cccs1 | > 20 | > 20 | < 15 | < 15 | < 15
COc1cc([C@H]2[C@](NC(=O)c3ccc(NC(=O)OC(C)(C)C)cc3)(C(=O)O)[C@@H](c3ccc(OC(=O)C45CC6CC(CC(C6)C4)C5)c(OC)c3)[C@]2(NC(=O)c2ccc(NC(=O)OC(C)(C)C)cc2)C(=O)O)ccc1OC(=O)C12CC3CC(CC(C3)C1)C2 | 3.6 | 2.15 | 63.5 | 75.8 | 86
COc1cc([C@H]2[C@](NC(=O)c3ccc(NC(=O)OC(C)(C)C)cc3)(C(=O)O)[C@@H](c3ccc(OCc4ccc(F)cc4)c(OC)c3)[C@]2(NC(=O)c2ccc(NC(=O)OC(C)(C)C)cc2)C(=O)O)ccc1OCc1ccc(F)cc1 | > 20 | > 20 | < 15 | < 15 | < 15
